Active and inactive are the calls of the source. The calls are words filed in the database; no cut-off is given here.

Test [1] has as its target T1, 5-hydroxytryptamine receptor 1A (Homo sapiens, UniProt P08908).
T1 sequence (P08908 whole entry): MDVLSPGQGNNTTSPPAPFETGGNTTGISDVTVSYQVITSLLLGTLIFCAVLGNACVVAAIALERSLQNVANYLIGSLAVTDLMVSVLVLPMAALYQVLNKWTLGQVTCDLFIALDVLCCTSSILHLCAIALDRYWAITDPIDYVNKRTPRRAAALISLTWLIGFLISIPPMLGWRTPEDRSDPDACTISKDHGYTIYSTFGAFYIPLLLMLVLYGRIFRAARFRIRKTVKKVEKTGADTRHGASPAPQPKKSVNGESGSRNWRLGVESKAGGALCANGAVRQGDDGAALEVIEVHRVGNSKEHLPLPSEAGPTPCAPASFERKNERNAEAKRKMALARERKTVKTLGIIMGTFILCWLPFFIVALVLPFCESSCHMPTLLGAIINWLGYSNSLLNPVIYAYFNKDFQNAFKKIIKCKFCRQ
As to the kind of experiment: Displacement of [3H]8-OH-DPAT from human 5HT1A receptor expressed in HeLa cells after 30 mins. Type of test: cell-based. The method, boiled down: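 pKi is derived from displacement of [3H]-8-OH-DPAT binding at human cloned 5-HT1A receptor. Values are means ± SEMs of 3–6 separate experiments.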
(Loss of bound radioactivity is the signal in a displacement assay; it reports binding, not function.)

For test [2], the system named is Mus musculus. The test is described as follows: Antidepressant activity in CD1 mouse assessed as decrease in immobility time at 0.05 mg/kg, ip after 15 mins by forced swim test relative to vehicle-treated control. The test is classed as functional, organism-based. Set-up: dose 0.05 mg/kg. The method, boiled down:
(§1)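 Mouse forced swimming test with immobility time as the read-out. Single ip doses were 0.012, 0.025, 0.05, 0.2 or 0.5 mg/kg, with fluoxetine 20 mg/kg ip as reference. Results are compared against vehicle-treated mice and given as means ± SEMs of 8–9 animals.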

Test [3] concerns Mus musculus. The test is described as follows: Antidepressant activity in CD1 mouse assessed as decrease in immobility time at 0.025 mg/kg, ip after 15 mins by forced swim test relative to vehicle-treated control. Type of test: functional, organism-based. Set-up: dose 0.025 mg/kg. The method, boiled down: as §1
Test [4] concerns Mus musculus. As to the kind of experiment: Antidepressant activity in CD1 mouse assessed as decrease in immobility time at 0.2 mg/kg, ip after 15 mins by forced swim test relative to vehicle-treated control. Type of test: functional, organism-based. Details: dose 0.2 mg/kg. The method, boiled down:
as §1

In test [5] the test system is Mus musculus. The test is described as follows: Antidepressant activity in CD1 mouse assessed as decrease in immobility time at 0.012 mg/kg, ip after 15 mins by forced swim test relative to vehicle-treated control. Details: dose 0.012 mg/kg. Type of test: functional, organism-based. The method, boiled down:
as §1

Test [6] has as its system Mus musculus. The test is described as follows: Antidepressant activity in CD1 mouse assessed as decrease in immobility time at 0.5 mg/kg, ip after 15 mins by forced swim test relative to vehicle-treated control. Type of test: functional, organism-based. Set-up: dose 0.5 mg/kg. The method, boiled down:
as §1

The target in test [7] is T2, Alpha-2C adrenergic receptor (Homo sapiens) (UniProt P18825).
T2 sequence (whole entry): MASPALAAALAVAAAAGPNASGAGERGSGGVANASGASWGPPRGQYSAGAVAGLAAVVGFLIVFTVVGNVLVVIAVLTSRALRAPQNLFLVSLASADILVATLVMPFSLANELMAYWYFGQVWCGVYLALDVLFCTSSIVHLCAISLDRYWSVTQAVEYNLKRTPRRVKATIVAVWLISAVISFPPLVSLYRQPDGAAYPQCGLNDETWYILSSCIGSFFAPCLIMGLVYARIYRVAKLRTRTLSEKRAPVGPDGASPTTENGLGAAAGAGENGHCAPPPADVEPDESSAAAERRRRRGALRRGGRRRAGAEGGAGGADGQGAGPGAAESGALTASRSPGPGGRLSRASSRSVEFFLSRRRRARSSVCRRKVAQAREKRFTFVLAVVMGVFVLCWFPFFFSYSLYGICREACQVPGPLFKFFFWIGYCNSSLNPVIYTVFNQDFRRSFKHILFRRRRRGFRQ
As to the kind of experiment: Agonist activity at human alpha2C adrenoceptor expressed in CHO cells assessed as extracellular acidification measured after 4 mins by cytosensor microphysiometric analysis relative to control. Type of test: functional, cell-based. The method, boiled down: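 Binding and functional assays run on CHO cells expressing recombinant human α2-AR subtypes. Functional read-outs are agonist potency (pEC50) with intrinsic activity (ia), or antagonist pKb. Affinity is reported as pKi. Values are means ± SEMs of 3–6 separate experiments.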

Test [8] deals with T3, 5-hydroxytryptamine receptor 1A (Homo sapiens) (UniProt P08908).
T3 sequence (whole entry): T1 sequence (P08908 whole entry)
As to conditions: HeLa.

For test [9], the target named is T4, Alpha-2B adrenergic receptor (Homo sapiens) (UniProt P18089).
T4 sequence (whole entry): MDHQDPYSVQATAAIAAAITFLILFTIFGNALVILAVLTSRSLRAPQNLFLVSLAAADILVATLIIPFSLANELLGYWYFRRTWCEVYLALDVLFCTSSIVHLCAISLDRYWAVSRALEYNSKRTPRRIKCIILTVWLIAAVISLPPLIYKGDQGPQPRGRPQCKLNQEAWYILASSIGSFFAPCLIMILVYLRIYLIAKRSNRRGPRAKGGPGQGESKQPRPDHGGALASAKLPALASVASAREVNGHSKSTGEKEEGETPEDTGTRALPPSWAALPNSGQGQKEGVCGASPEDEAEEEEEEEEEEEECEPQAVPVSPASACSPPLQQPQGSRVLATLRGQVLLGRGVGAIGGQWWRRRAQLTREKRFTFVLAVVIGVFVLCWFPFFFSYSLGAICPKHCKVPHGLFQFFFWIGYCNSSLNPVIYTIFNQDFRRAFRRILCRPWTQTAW
Conditions: CHO.

Test [10] concerns the target T5, Alpha-2A adrenergic receptor (Homo sapiens) (UniProt P08913).
T5 sequence (whole entry): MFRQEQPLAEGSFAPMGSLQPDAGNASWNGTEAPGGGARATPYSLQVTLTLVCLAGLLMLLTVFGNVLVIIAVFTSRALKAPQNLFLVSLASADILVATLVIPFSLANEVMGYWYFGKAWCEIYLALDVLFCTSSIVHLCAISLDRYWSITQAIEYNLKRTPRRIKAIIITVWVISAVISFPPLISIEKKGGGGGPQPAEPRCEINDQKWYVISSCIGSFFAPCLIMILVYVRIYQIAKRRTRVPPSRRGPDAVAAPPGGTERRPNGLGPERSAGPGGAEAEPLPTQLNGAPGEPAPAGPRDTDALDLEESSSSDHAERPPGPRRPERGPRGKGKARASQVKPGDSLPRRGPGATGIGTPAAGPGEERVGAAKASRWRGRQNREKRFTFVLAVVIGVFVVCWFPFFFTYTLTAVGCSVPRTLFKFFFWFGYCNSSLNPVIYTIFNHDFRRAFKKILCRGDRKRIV
Conditions: CHO.

Test [11] deals with Mus musculus. As to the kind of experiment: Antidepressant activity in CD1 mouse assessed as decrease in immobility time at 0.025 mg/kg, ip administered 30 mins prior to coadministration with WAY100635 measured after 15 mins by forced swim test relative to vehicle-treated control. Type of test: functional, organism-based. Set-up: dose 0.025 mg/kg. The method, boiled down: (§2)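 Forced swimming test in mice using 0.025 mg/kg ip test dose. It was combined with the 5-HT1A antagonist WAY 100635 (0.1 mg/kg, sc) or with the α2 antagonist yohimbine (1.250 mg/kg, ip). Each antagonist was also given alone. Immobility time is the read-out, given as means ± SEMs of 7–8 animals.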

Test [12] has as its system Mus musculus. As to the kind of experiment: Antidepressant activity in CD1 mouse assessed as decrease in immobility time at 0.025 mg/kg, ip administered 15 mins prior to coadministration with yohimbine measured after 15 mins by forced swim test relative to vehicle-treated control. Set-up: dose 0.025 mg/kg. The test is classed as functional, organism-based. In outline:
as §2

As usually defined, the Ki is a measure of affinity in units of concentration, obtained from inhibition or displacement. The term pKb denotes the negative decadic logarithm of the Kb, by convention in mol/L. In the case of `C=CCc1ccccc1OC(C)C1=NCCN1` (racemic) [ALLYPHENYLINE], the Ki in [1] is 28.2 nM. Further, the result in the test with Mus musculus [2], in the test on Mus musculus [3] and with Mus musculus [4] was Active. The outcome in the test on Mus musculus [5] and in the test on Mus musculus [6] was inactive. The Intrinsic activity in [7] amounted to 0.9. The molecule also displayed a pD2 in test [8] of 6.86. The pEC50 entry in test [9] is “inactive”. The pKb in test [10] came to 7.4.

Consider `C=CCc1ccccc1O[C@H](C)C1=NCCN1`, for which, in test [1], the Ki was over 10000 nM. In addition, the Intrinsic activity in test [7] was 0.5. In test [8], this molecule yielded a pD2 of under 5. For the same molecule, in [9], the pEC50 result is “inactive”. In [10], this molecule yielded a negative-log Kb (pKb) of 7.4.

As for `CC(Oc1c(Cl)cccc1Cl)C1=NCCN1` (stereo not drawn) [LOFEXIDINE], affinity in test [1] was put at a Ki of 126 nM. This counts as sub-micromolar.

On to `C=CCc1ccccc1O[C@@H](C)C1=NCCN1`, for which, in test [1], the Ki was 35.5 nM. The result in the test with Mus musculus [11] and with Mus musculus [12] was inactive. In addition, the Intrinsic activity in [7] stood at 0.9. Also, the pD2 in test [8] came out at 7.19. The molecule further showed a negative logarithm of the Kb (pKb) in test [10] of 7.8.

For `Clc1cccc(Cl)c1N=C1NCCN1` [CLONIDINE], the affinity in [1], expressed as Ki, was 3240 nM.

Values taken from ChEMBL document CHEMBL2086372 (ACS Med Chem Lett, 2012).
